Reference: ChEMBL document CHEMBL1123490, “Synthesis and biological activities of oligo(8-bromoadenylates) as analogues of 5'-O-triphosphoadenylyl(2'----5')adenylyl(2'----5')adenosine” (J Med Chem, 1986)

Legend:
Mus musculus [1] = species on record: Mus musculus; assay: Compound measured for the stability in 20% mouse in L cell extracts in the presence ot ATP at 40 min.; assay type: functional, organism-based
Mus musculus [2] = species on record: Mus musculus; assay: Compound measured for the stability in 20% mouse in L cell extracts in the presence ot ATP at 75 min; assay type: functional, organism-based
Mus musculus [3] = species on record: Mus musculus; assay: Compound measured for the stability in 20% mouse in L cell extracts in the presence ot ATP at 12 hr; assay type: functional, organism-based
Mus musculus [4] = species on record: Mus musculus; assay: Compound measured for the stability in 20% mouse in L cell extracts in the presence ot ATP at 150 min; assay type: functional
Mus musculus [5] = species on record: Mus musculus; assay: Compound measured for the stability in 20% mouse in L cell extracts in the absence ot ATP at 12 hr; assay type: functional
Mus musculus [6] = species on record: Mus musculus; assay: Compound measured for the stability in 20% mouse in L cell extracts in the absence ot ATP at 150 min; assay type: functional
Mus musculus [7] = species on record: Mus musculus; assay: Compound measured for the stability in 20% mouse in L cell extracts in the absence ot ATP at 240 min; assay type: functional, organism-based
Mus musculus [8] = species on record: Mus musculus; assay: Compound measured for the stability in 20% mouse in L cell extracts in the absence ot ATP at 40 min.; assay type: functional, organism-based
Mus musculus [9] = species on record: Mus musculus; assay: Compound measured for the stability in 20% mouse in L cell extracts in the absence ot ATP at 75 min; assay type: functional
Mus musculus [10] = species on record: Mus musculus; assay: Compound measured for the stability in 20% mouse in L cell extracts in the presence of ATP at 0 min.; assay type: functional, organism-based
Mus musculus [11] = species on record: Mus musculus; assay: Compound measured for the stability in 20% mouse in L cell extracts in the absence ot ATP at 0 min.; assay type: functional
[12] = molecular target: T1, 2-5A-dependent ribonuclease (Mus musculus) (UniProt Q05921); assay: (§1) Compound was tested for activation of RNase L by measuring concentration required for 50% inhibition of protein synthesis in mouse L cell extracts; assay type: cell-based
T1 sequence (whole entry): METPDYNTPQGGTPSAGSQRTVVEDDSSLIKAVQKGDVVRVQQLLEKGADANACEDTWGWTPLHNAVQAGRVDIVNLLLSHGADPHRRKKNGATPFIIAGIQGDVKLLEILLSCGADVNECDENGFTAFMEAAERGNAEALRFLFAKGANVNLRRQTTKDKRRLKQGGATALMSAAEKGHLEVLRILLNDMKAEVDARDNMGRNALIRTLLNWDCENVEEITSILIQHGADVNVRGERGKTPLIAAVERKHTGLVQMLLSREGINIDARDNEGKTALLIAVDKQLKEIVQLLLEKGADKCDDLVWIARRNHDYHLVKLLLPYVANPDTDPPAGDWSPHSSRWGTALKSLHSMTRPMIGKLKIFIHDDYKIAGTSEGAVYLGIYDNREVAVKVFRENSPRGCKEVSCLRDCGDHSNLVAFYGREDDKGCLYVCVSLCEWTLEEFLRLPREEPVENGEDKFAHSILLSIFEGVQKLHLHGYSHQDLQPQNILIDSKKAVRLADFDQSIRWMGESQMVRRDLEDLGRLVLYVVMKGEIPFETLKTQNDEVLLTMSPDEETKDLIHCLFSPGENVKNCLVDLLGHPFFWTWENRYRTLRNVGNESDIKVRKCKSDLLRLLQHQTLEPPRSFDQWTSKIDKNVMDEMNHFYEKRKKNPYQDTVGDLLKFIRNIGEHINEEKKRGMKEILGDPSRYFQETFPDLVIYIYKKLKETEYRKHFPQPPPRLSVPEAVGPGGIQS
How it was run: (§2)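 Cell-free translation was run in mouse L cell extract programmed with EMCV RNA, with creatine kinase, amino acids and [3H]leucine added. At set times, aliquots were spotted onto filter disks presoaked in 15% trichloroacetic acid to measure incorporation. The value is the concentration giving 50% inhibition of protein synthesis.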

[13] = molecular target: T1, 2-5A-dependent ribonuclease (Mus musculus); assay: Binding affinity against 2-5A-dependent RNase L in mouse L cell extracts using ppp5'A2p5'A2'p5'A3'[32P]pCp as a radioactive probe; assay type: cell-free
How it was run: (§3)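 Crude mouse L cell extract served as the RNase L source, with ppp5'A2'p5'A2'p5'A3'[32P]p5'Cp as the radioactive probe, in a competition binding assay on nitrocellulose. The value is the analogue concentration giving 50% displacement of the probe from the endonuclease–nitrocellulose complex.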

[14] = molecular target: T2, 2-5A-dependent ribonuclease (Mus musculus, UniProt Q05921); assay: as §1; assay type: cell-based
T2 sequence (Q05921 whole entry): T1 sequence (whole entry)

[15] = molecular target: T1, 2-5A-dependent ribonuclease (Mus musculus); assay: Binding affinity against 2-5A-dependent RNase L in mouse L cell extract using ppp5'A2p5'A2'p5'A3'[32P]pCp as a radioactive probe; assay type: cell-free; how it was run: as §3
[16] = molecular target: T1, 2-5A-dependent ribonuclease (Mus musculus); assay: (§4) compound was tested for activation of RNase L by measuring concentration required for 50% inhibition of protein synthesis in mouse L cell extracts; assay type: cell-based; how it was run: as §2
[17] = molecular target: T2, 2-5A-dependent ribonuclease; assay: as §4; assay type: cell-based; how it was run: as §2
Mus musculus [18] = species on record: Mus musculus; assay: Compound measured for the stability in 20% mouse in L cell extracts in the absence of ATP at 0 min; assay type: functional
Mus musculus [19] = species on record: Mus musculus; assay: Compound measured for the stability in 20% mouse in L cell extracts in the presence of ATP at 40 min; assay type: functional, organism-based
Mus musculus [20] = species on record: Mus musculus; assay: Compound measured for the stability in 20% mouse in L cell extracts in the presence of ATP at 75 min; assay type: functional, organism-based
Mus musculus [21] = species on record: Mus musculus; assay: Compound measured for the stability in 20% mouse in L cell extracts in the presence of ATP at 0 min; assay type: functional, organism-based
Mus musculus [22] = species on record: Mus musculus; assay: Compound measured for the stability in 20% mouse in L cell extracts in the presence of ATP at 120 min; assay type: functional, organism-based
Mus musculus [23] = species on record: Mus musculus; assay: Compound measured for the stability in 20% mouse in L cell extracts in the presence of ATP at 12 hr; assay type: functional, organism-based
Mus musculus [24] = species on record: Mus musculus; assay: Compound measured for the stability in 20% mouse in L cell extracts in the presence of ATP at 220 min; assay type: functional, organism-based
Mus musculus [25] = species on record: Mus musculus; assay: Compound measured for the stability in 20% mouse in L cell extracts in the absence of ATP at 90 min; assay type: functional
Mus musculus [26] = species on record: Mus musculus; assay: Compound measured for the stability in 20% mouse in L cell extracts in the absence of ATP at 120 min; assay type: functional
Mus musculus [27] = species on record: Mus musculus; assay: Compound measured for the stability in 20% mouse in L cell extracts in the absence of ATP at 12 hr; assay type: functional
Mus musculus [28] = species on record: Mus musculus; assay: Compound measured for the stability in 20% mouse in L cell extracts in the absence of ATP at 150 min; assay type: functional
Mus musculus [29] = species on record: Mus musculus; assay: Compound measured for the stability in 20% mouse in L cell extracts in the absence of ATP at 240 min; assay type: functional
Mus musculus [30] = species on record: Mus musculus; assay: Compound measured for the stability in 20% mouse in L cell extracts in the absence of ATP at 30 min; assay type: functional

Nc1ncnc2c1nc(Br)n2[C@@H]1O[C@H](COP(=O)(O)O[C@@H]2[C@H](O)[C@@H](COP(=O)(O)O[C@@H]3[C@H](O)[C@@H](COP(=O)(O)O)O[C@H]3n3c(Br)nc4c(N)ncnc43)O[C@H]2n2c(Br)nc3c(N)ncnc32)[C@@H](O)[C@H]1O
Stability (Mus musculus [1]): 99% | Stability (Mus musculus [2]): 89% | Stability (Mus musculus [3]): 53% | Stability (Mus musculus [4]): 84% | Stability (Mus musculus [5]): 22% | Stability (Mus musculus [6]): 77% | Stability (Mus musculus [7]): 76% | Stability (Mus musculus [8]): 88% | Stability (Mus musculus [9]): 82% | Stability (Mus musculus [10]): 100% | Stability (Mus musculus [11]): 100% | Relative activity [12]: 0.0023 | Activity [13]: 2e-08 | IC50 [14]: 1 µM | Relative ability [15]: 0.035

Nc1ncnc2c1nc(Br)n2[C@@H]1O[C@H](COP(=O)(O)O[C@@H]2[C@H](O)[C@@H](COP(=O)(O)O[C@@H]3[C@H](O)[C@@H](COP(=O)(O)O[C@@H]4[C@H](O)[C@@H](COP(=O)(O)O)O[C@H]4n4c(Br)nc5c(N)ncnc54)O[C@H]3n3c(Br)nc4c(N)ncnc43)O[C@H]2n2c(Br)nc3c(N)ncnc32)[C@@H](O)[C@H]1O
Relative activity [16]: 0.0033 | Activity [13]: 4e-09 | Relative ability [13]: 0.18 | IC50 [17]: 0.7 µM

Nc1ncnc2c1ncn2[C@@H]1O[C@H](COP(=O)(O)O[C@@H]2[C@H](O)[C@@H](COP(=O)(O)O[C@@H]3[C@H](O)[C@@H](COP(=O)(O)OP(=O)(O)OP(=O)(O)O)O[C@H]3n3cnc4c(N)ncnc43)O[C@H]2n2cnc3c(N)ncnc32)[C@@H](O)[C@H]1O
Relative activity [12]: 1

Nc1ncnc2c1nc(Br)n2[C@@H]1O[C@H](COP(=O)(O)O[C@@H]2[C@H](O)[C@@H](COP(=O)(O)O[C@@H]3[C@H](O)[C@@H](COP(=O)(O)OP(=O)(O)OP(=O)(O)O)O[C@H]3n3c(Br)nc4c(N)ncnc43)O[C@H]2n2c(Br)nc3c(N)ncnc32)[C@@H](O)[C@H]1O
Stability (Mus musculus [18]): 48% | Stability (Mus musculus [19]): 54% | Stability (Mus musculus [20]): 46% | Stability (Mus musculus [21]): 71% | Stability (Mus musculus [22]): 36% | Stability (Mus musculus [23]): 0% | Stability (Mus musculus [24]): 16% | Stability (Mus musculus [25]): 3% | Relative activity [12]: 0.015 | IC50 [14]: 0.15 µM | Activity [15]: 8e-09 | Relative ability [15]: 0.088

Nc1ncnc2c1ncn2[C@@H]1O[C@H](CO[P@](=O)(O)O[C@@H]2[C@H](O)[C@@H](CO[P@](=O)(O)O[C@@H]3[C@H](O)[C@@H](CO[P@](=O)(O)O[P@@](=O)(O)OP(=O)(O)O)O[C@H]3n3cnc4c(N)ncnc43)O[C@H]2n2cnc3c(N)ncnc32)[C@@H](O)[C@H]1O
IC50 [14]: 0.0023 µM

Nc1ncnc2c1nc(Br)n2[C@@H]1O[C@H](COP(=O)(O)O[C@@H]2[C@H](O)[C@@H](COP(=O)(O)O[C@@H]3[C@H](O)[C@@H](COP(=O)(O)OP(=O)(O)O)O[C@H]3n3c(Br)nc4c(N)ncnc43)O[C@H]2n2c(Br)nc3c(N)ncnc32)[C@@H](O)[C@H]1O
Stability (Mus musculus [18]): 100% | Stability (Mus musculus [26]): 67% | Stability (Mus musculus [27]): 0% | Stability (Mus musculus [28]): 55% | Stability (Mus musculus [19]): 87% | Stability (Mus musculus [20]): 71% | Stability (Mus musculus [21]): 100% | Stability (Mus musculus [23]): 47% | Stability (Mus musculus [24]): 70% | Stability (Mus musculus [29]): 0% | Stability (Mus musculus [30]): 80% | Stability (Mus musculus [25]): 70% | Relative activity [12]: 0.05 | Activity [13]: 3e-09 | Relative ability [13]: 0.23 | IC50 [14]: 0.046 µM

Nc1ncnc2c1nc(Br)n2[C@H]1O[C@@H](COP(=O)(O)O[C@H]2[C@@H](O)[C@H](COP(=O)(O)O[C@H]3[C@@H](O)[C@H](COP(=O)(O)O[C@H]4[C@@H](O)[C@H](COP(=O)(O)O[C@H]5[C@@H](O)[C@H](COP(=O)(O)O)O[C@@H]5n5c(Br)nc6c(N)ncnc65)O[C@@H]4n4c(Br)nc5c(N)ncnc54)O[C@@H]3n3c(Br)nc4c(N)ncnc43)O[C@@H]2n2c(Br)nc3c(N)ncnc32)[C@H](O)[C@@H]1O
Relative activity [16]: < 6e-05 | Activity [13]: 3e-09 | Relative ability [13]: 0.23 | IC50 [17]: > 40 µM

Nc1ncnc2c1nc(Br)n2[C@@H]1O[C@H](COP(=O)(O)O[C@@H]2[C@H](O)[C@@H](COP(=O)(O)O[C@@H]3[C@H](O)[C@@H](CO)O[C@H]3n3c(Br)nc4c(N)ncnc43)O[C@H]2n2c(Br)nc3c(N)ncnc32)[C@@H](O)[C@H]1O
Relative activity [16]: < 5e-05 | Activity [13]: 6e-07 | Relative ability [13]: 0.0012 | IC50 [17]: > 50 µM

Nc1ncnc2c1nc(Br)n2[C@@H]1O[C@H](COP(=O)(O)O[C@@H]2[C@H](O)[C@@H](COP(=O)(O)O[C@@H]3[C@H](O)[C@@H](COP(=O)(O)O[C@@H]4[C@H](O)[C@@H](CO)O[C@H]4n4c(Br)nc5c(N)ncnc54)O[C@H]3n3c(Br)nc4c(N)ncnc43)O[C@H]2n2c(Br)nc3c(N)ncnc32)[C@@H](O)[C@H]1O
Relative activity [16]: < 1e-05 | Activity [13]: 3e-08 | Relative ability [13]: 0.023 | IC50 [17]: > 200 µM
